Screens deposited in PubChem BioAssay by several laboratories.
Compounds with a hit are over-represented: about 3.7% of the library has one in this group of screens.
KCC2 mod – KCC2 cotransporter modulators, thallium flux, primary screen, cell-based, HEK293 KCC2, FluoZin-2 fluorescence, MLSMR. Solute carrier family 12 member 5 (Homo sapiens), Q9H2X9. KCC2 cells, thallium flux FluoZin-2 fluorescence. B-score of Tl+ flux slope (higher = more flux/activation; lower = inhibition) at 10 µM. 190,000 compounds, 2.2% hits. AID 1456, 2008;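 active means thallium flux slope and its plate-corrected score both differing from the plate sample mean at a set confidence after two filtering rounds, in either direction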;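 further: slope of fluorescence scaled to starting intensity during 10 to 20 s after thallium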
Target sequence (Q9H2X9 whole entry, looked up): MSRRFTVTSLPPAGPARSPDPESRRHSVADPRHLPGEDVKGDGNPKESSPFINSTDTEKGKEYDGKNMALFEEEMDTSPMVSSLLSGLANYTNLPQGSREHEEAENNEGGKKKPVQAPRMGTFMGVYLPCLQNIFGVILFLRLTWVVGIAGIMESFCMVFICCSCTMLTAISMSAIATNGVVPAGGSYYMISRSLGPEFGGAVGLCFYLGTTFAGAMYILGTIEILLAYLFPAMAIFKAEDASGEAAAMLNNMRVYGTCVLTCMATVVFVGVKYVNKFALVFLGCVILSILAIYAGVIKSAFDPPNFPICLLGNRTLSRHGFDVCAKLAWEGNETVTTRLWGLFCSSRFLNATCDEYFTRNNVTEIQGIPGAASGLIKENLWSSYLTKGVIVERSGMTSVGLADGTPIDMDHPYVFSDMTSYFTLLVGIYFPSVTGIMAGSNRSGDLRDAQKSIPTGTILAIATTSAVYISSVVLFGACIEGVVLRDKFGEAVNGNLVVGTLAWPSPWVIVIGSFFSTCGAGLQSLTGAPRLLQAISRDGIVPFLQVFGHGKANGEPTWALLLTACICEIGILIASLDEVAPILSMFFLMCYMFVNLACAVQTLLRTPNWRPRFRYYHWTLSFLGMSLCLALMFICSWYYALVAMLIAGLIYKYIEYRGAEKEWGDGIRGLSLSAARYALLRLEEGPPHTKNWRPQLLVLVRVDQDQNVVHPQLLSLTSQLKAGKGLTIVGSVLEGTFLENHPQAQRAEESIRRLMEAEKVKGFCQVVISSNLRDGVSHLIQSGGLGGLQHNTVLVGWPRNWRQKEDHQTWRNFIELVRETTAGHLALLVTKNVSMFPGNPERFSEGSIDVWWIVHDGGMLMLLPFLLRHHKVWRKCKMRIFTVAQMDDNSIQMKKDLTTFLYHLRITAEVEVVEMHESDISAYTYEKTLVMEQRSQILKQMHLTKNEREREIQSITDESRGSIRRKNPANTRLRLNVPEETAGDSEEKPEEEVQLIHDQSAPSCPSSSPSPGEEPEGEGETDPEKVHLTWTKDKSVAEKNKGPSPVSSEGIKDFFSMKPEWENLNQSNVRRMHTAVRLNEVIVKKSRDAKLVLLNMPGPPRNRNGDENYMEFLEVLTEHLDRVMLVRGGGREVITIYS
Redox H2O2 prof – compounds producing H2O2 with reducing agent – biochemical, NIH compound library profiling, artefact control for MLSCN library redox annotation, primary screen; DTT-dependent redox cycling H2O2, phenol red/HRP absorbance; 100% = 100 µM peroxide control, 0% = buffer; activation, % at 10 µM; 200,000 compounds, 0.03% hits;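 active means activation of at least 50% relative to the plate's high and low controls in the primary single-dose screen; inactive means activation below 50%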;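 further: compound incubated with DTT at 0.8 mM final as the reducing agent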
b-catenin transl – modulators of beta-catenin nuclear translocation, primary screen, imaging, HeLa cells, immunofluorescence, high-content; 190,000 compounds, 0.3% hits; AID 1665, 2009; nuclear translocation activity, % at 5 µM;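 active means nuclear translocation activity above 50% at 5 µM, with a well cell count of 50 or more; inconclusive means wells under 50 cells across six images, flagged as toxic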;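 further: per-cell ratio of nuclear to cytoplasmic median beta-catenin stain intensity; plate controls were DMSO negative control for no effect and GSK-3 inhibitor IX positive control for full effect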
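Test system: human HeLa cell line; Doses: 5 µM primary, 0.02–20 µM confirmation; Incubation: 24 h compound exposure, 37°C; Detection: beta-catenin immunofluorescence imaging with DAPI; Read-out: beta-catenin nuclear/cytoplasmic ratio, % activation.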
ROMK mod – ROMK potassium channel modulators, primary screen, cell-based, thallium flux, MLSMR library. ATP-sensitive inward rectifier potassium channel 1 (Homo sapiens), P48048. Tet-inducible ROMK, thallium flux fluorescence; actives lie on both sides. B-score at 10 µM. 130,000 compounds, 2% hits. AID 1918, 2009;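 active means signal ratio slope over the read window, or its plate-corrected B-score, at least 3 SD from the plate mean, either direction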;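 further: B-score of the F/F0 ratio slope over 7 to 12 s after thallium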
MT stabilizer – microtubule stabilizers in HeLa cells, primary screen, imaging, high-content imaging; HeLa tubulin immunostaining HCS, 24 h; share of cells brighter than vehicle mean+2SD; % tubulin-high responders, % at 10 µM; 200,000 compounds, 0.83% hits; AID 2205, 2009;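 active means plate Z-score above 3 for both tubulin-high and condensed-nucleus cell shares, with cell loss under 80%, at 10 µM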;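 further: anti alpha tubulin signal scored within the nucleus-defined area of each cell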
KCC2 sec1 – KCC2 modulators in sodium-free buffer, confirmation, cell-based, HEK293 KCC2, thallium flux, secondary assay. shares compounds with KCC2 mod. FluoZin2 fluorescence; stronger effect = higher value. normalised thallium flux (F/F0 slope) at 10 µM. 3,700 compounds, 15% hits;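 active means thallium flux slope above the same plate's solvent-only control mean plus 3 SD; inconclusive means the two replicate wells disagree; inactive means no significant difference from solvent-only control wells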
KCC2 bumet counter – thallium flux persisting under bumetanide in KCC2 cells, confirmation, counter-screen for KCC2 modulator project, cell-based, HEK293 KCC2, FluoZin2, secondary assay 3 | normalized thallium flux at 10 µM | shares compounds with KCC2 mod | HEK293-KCC2 + bumetanide/ouabain; stronger effect = higher value | AID 1714, 2009 | 3,700 compounds, 49% hits;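 active means thallium entry rate above the same plate's blocked-transporter control wells by more than 3 SD; inconclusive means the two repeat wells disagree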;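 further: raw slope of fluorescence over initial fluorescence between 10 and 20 s after thallium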
KCC2 secondary2 – KCC2 modulators without ouabain present, confirmation, cell-based, HEK293 KCC2, thallium flux, FluoZin2, secondary assay 2. normalized thallium flux at 10 µM. thallium flux FluoZin2 fluorescence; actives lie on both sides; F/F0 rise rate, 10–20 s post-thallium. 3,700 compounds, 23% hits. shares compounds with KCC2 mod;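 active means thallium flux slope more than 3 SD above or below the plate's solvent-only control mean, mostly below; inconclusive means the two repeat wells disagreed; inactive means no significant shift from solvent-only controls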;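 further: raw slope with 0.1% DMSO as baseline and bumetanide as block control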
HEK293 Tl flux – thallium flux modulation in parental HEK cells, confirmation, counter-screen for KCC2 modulator project, cell-based, counterscreen 1; shares compounds with KCC2 mod; HEK293 parental cells, thallium flux FluoZin2, ouabain; baseline-ratio fluorescence slope, 10–20 s after thallium; thallium flux rate (normalised fluorescence) at 10 µM; 3,700 compounds, 46% hits;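 active means thallium flux rate significantly above the same plate's solvent-only control wells, beyond their mean plus 3 SD; inconclusive means the two replicate wells gave conflicting results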
KCC2 retest ouab – KCC2 inhibitors and activators, ouabain retest, confirmation, HEK-KCC2 cells; AID 1717, 2009; HEK293-KCC2, thallium flux FluoZin2 fluorescence; bidirectional: low = inhibitor, high = activator; raw Tl+ flux slope (below DMSO = inhibition, above = activation) at 10 µM; 3,700 compounds, 48% hits; shares compounds with KCC2 mod;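 active means thallium flux slope beyond 3 SD from same-plate DMSO control mean in most replicates, usually higher, sometimes lower; inconclusive means repeat tests gave conflicting results; inactive means no significant difference from controls in most replicates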;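 further: slope of initial-normalized fluorescence between seconds 10 and 20 after thallium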
HEK293 Tl flux2 – native HEK Tl+ uptake effects, second counter-screen – HEK cells, counterscreen 2, counter-screen for KCC2 modulator project, confirmation. 3,700 compounds, 33% hits. thallium flux slope at 10 µM. shares compounds with KCC2 mod. AID 1718, 2009. HEK293 parental, thallium flux FluoZin-2 fluorescence slope;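 active means thallium flux slope above the same plate's solvent-control mean plus 3 SD in both duplicate wells; inconclusive means duplicate wells that disagreed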;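 further: run without ouabain in cells lacking the KCC2 cotransporter; slope of fluorescence scaled to its starting value between 10 and 20 s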
ROMK hit retest – ROMK channel modulator hit retest, confirmation, cell-based, thallium flux, duplicate, resupplied hits; shares compounds with ROMK mod; fluorescence ratio; stronger effect = lower value; normalized thallium flux (F/F0 slope) at 10 µM; 3,000 compounds, 54% hits; AID 1917, 2009;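 active means Flux at 10 µM at least 3 SD below or above vehicle control mean in one or both replicates; inconclusive means no clear call, values can overlap the other calls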
The depositor's hits bear a star; u = inconclusive; x = no result shown.

SMILES	KCC2 mod	Redox H2O2 prof	b-catenin transl	ROMK mod	MT stabilizer	ROMK hit retest	others
O=C1CN=C(c2ccc(Br)cc2)c2c(sc3c2CCCC3)N1CCN1CCCCC1	0.18	-1	-1	-0.78	4	x
CCCc1c(C)nc(SCC(=O)C(C)(C)C)nc1OC(=O)N(C)C	x	x	-3	x	x	x
C[C@H]1CCCC(=O)CCCCCc2cc(O)cc(O)c2C(=O)O1	-0.49	-1	0	x	3	0.063*
O=c1[nH]sc2cc(F)ccc12	1.6	0	1	-7.6*	4	0.054*
CCOC(=O)C(O)(c1ccc(NC(=O)NC)cc1)C(F)(F)F (stereo not drawn)	0.12	x	-1	x	x	x
CN1CCc2nc3sc(C#N)c(N)c3c(-c3cccs3)c2C1	x	0	-14	3	5	u
O=C(Cn1cc(C(=O)c2ccccc2F)c2ccccc21)NC1CC1	-0.81	-1	-2	0.68	2	x
O=C1CSC2N1CCNC21CCCCC1 (stereo not drawn)	-0.032	1	-3	0.094	6	x
O=c1[nH]c(=O)n(CC2CCCO2)c(O)c1/C=C1\C=Nc2ccccc21 (stereo not drawn)	-1.5	0	1	0.081	3	0.058*
O=c1c2cc(Br)ccc2[nH]c(=S)n1-c1ccccc1	20*	0	-4	0.39	3	x	KCC2 sec1=0.008;KCC2 bumet counter=0.027*;KCC2 secondary2=0.042*;HEK293 Tl flux=0.022*;KCC2 retest ouab=0.033*;HEK293 Tl flux2=0.023*
c1ccc(-c2cc(-c3ccccc3)[n+](-c3ccccc3)c(-c3ccccc3)c2)cc1	-1.5	x	1	-3.6*	x	0.044*
C=CCn1c(O)c(C=NC2CCN(Cc3ccccc3)CC2)c(=O)[nH]c1=O	0.0067	x	0	-1.4	x	x
COc1cc2c(cc1OC)-c1c(OC)c(OC)cc3c1[C@H](C2)[N+](C)(C)CC3	3.1*	0	-3	-0.24	4	x	KCC2 sec1=0.0075;KCC2 bumet counter=u;KCC2 secondary2=0.029;HEK293 Tl flux=0.0076;KCC2 retest ouab=0.018;HEK293 Tl flux2=0.011
CN(C)c1ccc(-[n+]2c(-c3ccccc3)cc(-c3ccccc3)cc2-c2ccccc2)cc1	-0.86	0	4	-2.2*	3	0.036*
CC(C)NC(C)C(=O)c1ccc2ccccc2c1 (stereo not drawn)	1.4	-1	3	0.86	3	x
O=c1[nH]c(=S)[nH]c(O)c1N=Nc1ccc(OC(F)F)cc1	42*	-2	0	0.85	9	x	KCC2 sec1=u;KCC2 bumet counter=0.073*;KCC2 secondary2=0.035;HEK293 Tl flux=0.011*;KCC2 retest ouab=0.069*;HEK293 Tl flux2=0.011
CCN(CC)c1ccc(N=Cc2c(O)n(CCC3=CCCCC3)c(=O)[nH]c2=O)cc1	x	0	2	-7.1*	7	0.037*
CCCCNC(=O)Nc1ccc(C(O)(C(=O)OC)C(F)(F)F)cc1 (stereo not drawn)	x	-1	0	0.04	4	x
Cc1cccc(-n2c(O)c(/C=C3/C(c4ccccc4)=Nc4ccccc43)c(=O)[nH]c2=O)c1	-2.7	x	52*	x	x	0.044*
O=c1c(C=NCc2cccs2)c(O)n(C2CCCCC2)c(=O)n1C1CCCCC1	-3*	0	x	-1	1	x	KCC2 sec1=u;KCC2 bumet counter=0.0044;KCC2 secondary2=0.03;HEK293 Tl flux=0.0072;KCC2 retest ouab=0.02;HEK293 Tl flux2=0.01
CCCCCSc1cc(O)c(C(CNC)C(C)C)cc1OC (stereo not drawn)	2	0	x	-3.2*	3	0.057*
CCC1C(c2ccccc2)NC(c2ccccc2)CC1(O)c1ccc(F)cc1 (stereo not drawn)	-2.2	x	-1	x	x	x
CCCCCCn1c(O)c(C=NC2CCN(Cc3ccccc3)CC2)c(=O)[nH]c1=O	x	1	1	0.026	1	x	KCC2 sec1=0.018;KCC2 bumet counter=0.0046;KCC2 secondary2=u;HEK293 Tl flux=0.007;KCC2 retest ouab=0.015;HEK293 Tl flux2=0.0096
CC(NC(C)(C)C)C(=O)c1cccc(Cl)c1 (stereo not drawn)	7.7*	0	x	x	2	x	KCC2 sec1=0.0058;KCC2 bumet counter=0.0043;KCC2 secondary2=0.029;HEK293 Tl flux=0.0071;KCC2 retest ouab=0.018;HEK293 Tl flux2=0.0094
O=c1[nH]c(=S)n(-c2ccc(Br)cc2)c(O)c1C=Nc1ccc(N2CCOCC2)cc1	-2.8	0	x	0.0084	2	0.064*
SMILES	KCC2 mod	Redox H2O2 prof	b-catenin transl	ROMK mod	MT stabilizer	ROMK hit retest	others
COc1ccc(N=Nc2c(O)[nH]c(=S)[nH]c2=O)cc1	-0.012	0	0	-0.78	1	x
O=c1c(C=NCCN2CCNCC2)c(O)n(C2CCCCC2)c(=O)n1C1CCCCC1	0.54	1	x	-3.7*	4	0.075
CC1(c2ccccc2)NCCN2C(=O)CSC21 (stereo not drawn)	-2.3	0	-1	-0.0093	1	x	KCC2 sec1=0.0086;KCC2 bumet counter=0.0061;KCC2 secondary2=0.035;HEK293 Tl flux=0.0045;KCC2 retest ouab=0.02;HEK293 Tl flux2=0.011
O=C(c1ccc2c3c(cccc13)CC2)C1CCCN(CC2CC2)C1 (stereo not drawn)	x	0	0	-3.3*	2	0.06*
Cc1ccccc1-n1c(O)c(/C=C2/C(c3ccccc3)=Nc3ccccc32)c(=O)[nH]c1=O	-2.2	0	38	-6*	9	0.061*
O=C1N(CN2CCOCC2)c2ccccc2C1(O)c1c[nH]c2ccccc12 (stereo not drawn)	x	1	-1	x	1	x	KCC2 sec1=0.0091;KCC2 bumet counter=u;KCC2 secondary2=0.03;HEK293 Tl flux=0.0074;KCC2 retest ouab=0.021;HEK293 Tl flux2=0.011
